Assay results from ChEMBL document CHEMBL4138219, “Pyrano[3,2-a]carbazole alkaloids as effective agents against ischemic stroke in vitro and in vivo” (Eur J Med Chem, 2018).
Active and inactive are the calls of the source. The rule behind the calls is not given here.

Legend:
[1] = test system: Rattus norvegicus; assay: Reversal of middle cerebral artery occlusion and reperfusion-induced death in Sprague-Dawley rat assessed as survival rate at 40 mg/kg administered via oral gavage as qd for 7 days measured on day 7 post reperfusion (reference value: 50%); assay type: functional; settings: 168 h
[2] = AUC (0 to t) in Sprague-Dawley rat brain at 40 mg/kg administered via oral gavage by LC-MS/MS method; assay type: ADME, organism-based; settings: in vivo
[3] = Ratio of AUC (0 to t) in Sprague-Dawley rat brain to plasma at 40 mg/kg administered via oral gavage; assay type: ADME, organism-based; settings: read-out: Ratio AUC
Procedure, shortened: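 Brain-to-plasma exposure ratio, taken as AUC(0-t) in brain tissue divided by AUC(0-t) in plasma. Male SD rats (260–280 g) received a single 40 mg/kg oral gavage dose and were sampled from 0.083 to 24 h (n = 3 per time point). Brain was homogenized in saline and quantified by LC-MS/MS.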

[4] = test system: PC-12; assay: Cytoprotective activity against H2O2-induced damage in rat PC12 cells assessed as cell viability at 10 uM after 24 hrs by MTT assay (reference value: 70.1 +/- 3.7%); assay type: functional; settings: PC-12, 24 h, read-out: Activity
[5] = test system: PC-12; assay: Cytoprotective activity against oxygen-glucose deprivation/reoxygenation-induced damage in rat PC12 cells assessed as cell viability at 10 uM after 24 hrs by MTT assay (reference value: 70 +/- 5.1%); assay type: functional; settings: PC-12, 24 h, read-out: Activity
[6] = Plasma concentration in Sprague-Dawley rat at 40 mg/kg administered via oral gavage measured at 0.5 hrs by LC-MS/MS method; assay type: ADME, organism-based
Procedure, shortened: (§1)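 For the time-course, male SD rats (260–280 g) received a single 40 mg/kg oral gavage dose and were killed at 0.083, 0.25, 0.5, 1, 2, 4, 6, 8, 12 and 24 h (n = 3 each). Plasma and brain homogenate (three volumes of saline) were protein-precipitated, centrifuged, and analyzed by validated LC-MS/MS. Results are given as mean ± SD.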

[7] = Drug uptake in Sprague-Dawley rat brain at 40 mg/kg administered via oral gavage measured at 6 hrs by LC-MS/MS method; assay type: ADME, organism-based; settings: read-out: Drug uptake; procedure, shortened: as §1
[8] = test system: Rattus norvegicus; assay: Reversal of middle cerebral artery occlusion and reperfusion-induced death in Sprague-Dawley rat assessed as survival rate at 80 mg/kg administered via oral gavage as qd for 7 days measured on day 7 post reperfusion (reference value: 50%); assay type: functional
[9] = Drug uptake in Sprague-Dawley rat brain at 40 mg/kg administered via oral gavage measured at 2 hrs by LC-MS/MS method; assay type: ADME, organism-based; settings: read-out: Drug uptake; procedure, shortened: as §1
[10] = Plasma concentration in Sprague-Dawley rat at 40 mg/kg administered via oral gavage measured at 2 hrs by LC-MS/MS method; assay type: ADME, organism-based; procedure, shortened: as §1
[11] = Drug uptake in Sprague-Dawley rat brain at 40 mg/kg administered via oral gavage measured at 12 hrs by LC-MS/MS method; assay type: ADME, organism-based; settings: read-out: Drug uptake; procedure, shortened: as §1
[12] = test system: Rattus norvegicus; assay: Reversal of middle cerebral artery occlusion and reperfusion-induced decrease in body weight in Sprague-Dawley rat assessed as body weight at 20 mg/kg administered via oral gavage as qd for 7 days measured on day 7 post reperfusion (reference value: 82%); assay type: functional; set-up: scale not given: the % may be the effect or the level left
[13] = Plasma concentration in Sprague-Dawley rat at 40 mg/kg administered via oral gavage measured at 6 hrs by LC-MS/MS method; assay type: ADME, organism-based; procedure, shortened: as §1
[14] = Plasma concentration in Sprague-Dawley rat at 40 mg/kg administered via oral gavage measured at 4 hrs by LC-MS/MS method; assay type: ADME, organism-based; procedure, shortened: as §1
[15] = Drug uptake in Sprague-Dawley rat brain at 40 mg/kg administered via oral gavage measured at 24 hrs by LC-MS/MS method; assay type: ADME, organism-based; settings: read-out: Drug uptake; procedure, shortened: as §1
[16] = AUC (0 to t) in Sprague-Dawley rat plasma at 40 mg/kg administered via oral gavage by LC-MS/MS method; assay type: ADME, organism-based
[17] = Cmax in Sprague-Dawley rat brain at 40 mg/kg administered via oral gavage by LC-MS/MS method; assay type: ADME, organism-based; set-up: dose 40 mg/kg, route oral
[18] = test system: Rattus norvegicus; assay: Increase in neurological function in Sprague-Dawley rat middle cerebral artery occlusion and reperfusion model assessed as decrease in behavior deficit at 20 to 80 mg/kg administered via oral gavage as qd for 7 days measured on day 7 post reperfusion by Zea Longa's test; assay type: functional, organism-based
Procedure, shortened: (§2)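 Male SD rats (260–280 g) underwent MCAO with reperfusion. They were randomized to model, 80 mg/kg 3-n-butylphthalide, or compound at 20, 40 or 80 mg/kg. Rats without neurological impairment after reperfusion were excluded. Neurological deficit was scored on days 1–7 by the Zea Longa test, and forelimb falls were counted in a grid test.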

[19] = Tmax in Sprague-Dawley rat brain at 40 mg/kg administered via oral gavage by LC-MS/MS method; assay type: ADME, organism-based
[20] = test system: Rattus norvegicus; assay: Anti-cerebral ischemia in Sprague-Dawley rat middle cerebral artery occlusion and reperfusion model assessed as decrease in brain infract volume at 20 to 40 mg/kg administered via oral gavage as qd for 7 days measured on day 7 post reperfusion by TTC staining-based assay; assay type: functional, organism-based
Procedure, shortened: (§3)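 Male Sprague-Dawley rats (260e280 g) randomised to MCAO/R, MCAO/R + NBP 80 mg/kg, or MCAO/R + compound at 20, 40 or 80 mg/kg. Rats without neurological impairment, or dead after reperfusion at 0 h, were excluded. On day 7, rats were transcardially perfused with PBS. Brains were cut into six 2-mm sections and stained with 1.5% TTC. Infarct = right pale area/left non-ischemic area, expressed as % of the MCAO/R group.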

[21] = test system: Rattus norvegicus; assay: Increase in neurological function in Sprague-Dawley rat middle cerebral artery occlusion and reperfusion model assessed as decrease in forelimb falling number at 20 to 80 mg/kg administered via oral gavage as qd for 7 days measured on day 2 to 7 during compound dosing post reperfusion by grid test; assay type: functional, organism-based; procedure, shortened: as §2
[22] = Drug uptake in Sprague-Dawley rat brain at 40 mg/kg administered via oral gavage measured at 0.083 hrs by LC-MS/MS method; assay type: ADME, organism-based; settings: in vivo, BLD = below limit of detection; procedure, shortened: as §1
[23] = Plasma concentration in Sprague-Dawley rat at 40 mg/kg administered via oral gavage measured at 24 hrs by LC-MS/MS method; assay type: ADME, organism-based; procedure, shortened: as §1
[24] = Antioxidant activity assessed as free radical scavenging activity at 25 mg/ml by ESR method; assay type: functional
Procedure, shortened: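 ESR spin-trapping was done at room temperature. 50 mmol/L TEMP and 25 mg/mL compound were mixed in DMSO and exposed to UVA light for 1 min before recording. Settings were 10 mW microwave power, 1 G field modulation and 150 G scan width.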

[25] = test system: Rattus norvegicus; assay: Reversal of middle cerebral artery occlusion and reperfusion-induced death in Sprague-Dawley rat assessed as survival rate at 20 mg/kg administered via oral gavage as qd for 7 days measured on day 7 post reperfusion (reference value: 50%); assay type: functional; settings: 168 h
[26] = Drug uptake in Sprague-Dawley rat brain at 40 mg/kg administered via oral gavage measured at 0.25 hrs by LC-MS/MS method; assay type: ADME, organism-based; settings: in vivo, BLD = below limit of detection; procedure, shortened: as §1
[27] = Plasma concentration in Sprague-Dawley rat at 40 mg/kg administered via oral gavage measured at 0.25 hrs by LC-MS/MS method; assay type: ADME, organism-based; procedure, shortened: as §1
[28] = Drug uptake in Sprague-Dawley rat brain at 40 mg/kg administered via oral gavage measured at 4 hrs by LC-MS/MS method; assay type: ADME, organism-based; settings: read-out: Drug uptake; procedure, shortened: as §1
[29] = Plasma concentration in Sprague-Dawley rat at 40 mg/kg administered via oral gavage measured at 12 hrs by LC-MS/MS method; assay type: ADME, organism-based; procedure, shortened: as §1
[30] = Plasma concentration in Sprague-Dawley rat at 40 mg/kg administered via oral gavage measured at 8 hrs by LC-MS/MS method; assay type: ADME, organism-based; procedure, shortened: as §1
[31] = Plasma concentration in Sprague-Dawley rat at 40 mg/kg administered via oral gavage measured at 0.083 hrs by LC-MS/MS method; assay type: ADME, organism-based; settings: in vivo, BLD = below limit of detection; procedure, shortened: as §1
[32] = test system: Cortical neurone; assay: Neuroprotective activity against H2O2-induced damage in Sprague-Dawley rat primary cortical neurons assessed as cell viability at 1 uM after 24 hrs by MTT assay (reference value: 70 +/- 2.6%); assay type: functional; settings: read-out: Activity
[33] = Plasma concentration in Sprague-Dawley rat at 40 mg/kg administered via oral gavage measured at 1 hr by LC-MS/MS method; assay type: ADME, organism-based; procedure, shortened: as §1
[34] = Cmax in Sprague-Dawley rat plasma at 40 mg/kg administered via oral gavage by LC-MS/MS method; assay type: ADME, organism-based; set-up: dose 40 mg/kg, route oral
[35] = test system: Cortical neurone; assay: Neuroprotective activity against H2O2-induced damage in Sprague-Dawley rat primary cortical neurons assessed as cell viability at 10 uM after 24 hrs by MTT assay (reference value: 70 +/- 2.6%); assay type: functional; settings: read-out: Activity
[36] = Drug uptake in Sprague-Dawley rat brain at 40 mg/kg administered via oral gavage measured at 8 hrs by LC-MS/MS method; assay type: ADME, organism-based; settings: read-out: Drug uptake; procedure, shortened: as §1
[37] = Drug uptake in Sprague-Dawley rat brain at 40 mg/kg administered via oral gavage measured at 1 hr by LC-MS/MS method; assay type: ADME, organism-based; settings: read-out: Drug uptake; procedure, shortened: as §1
[38] = Drug uptake in Sprague-Dawley rat brain at 40 mg/kg administered via oral gavage measured at 0.5 hrs by LC-MS/MS method; assay type: ADME, organism-based; settings: read-out: Drug uptake; procedure, shortened: as §1
[39] = Tmax in Sprague-Dawley rat plasma at 40 mg/kg administered via oral gavage by LC-MS/MS method; assay type: ADME, organism-based
[40] = test system: Rattus norvegicus; assay: Anti-cerebral ischemia in Sprague-Dawley rat middle cerebral artery occlusion and reperfusion model assessed as decrease in brain infract volume at 80 mg/kg administered via oral gavage as qd for 7 days measured on day 7 post reperfusion by TTC staining-based assay; assay type: functional, organism-based; procedure, shortened: as §3
[41] = test system: Rattus norvegicus; assay: Reversal of middle cerebral artery occlusion and reperfusion-induced decrease in body weight in Sprague-Dawley rat assessed as body weight at 80 mg/kg administered via oral gavage as qd for 7 days measured on day 7 post reperfusion (reference value: 82%); assay type: functional; set-up: scale not given: the % may be the effect or the level left
[42] = test system: Rattus norvegicus; assay: Increase in neurological function in Sprague-Dawley rat middle cerebral artery occlusion and reperfusion model assessed as decrease in behavior deficit at 80 mg/kg administered via oral gavage as qd for 7 days measured on day 7 post reperfusion by Zea Longa's test; assay type: functional, organism-based; procedure, shortened: as §2
[43] = test system: Cortical neurone; assay: Neuroprotective activity against H2O2-induced damage in Sprague-Dawley rat primary cortical neurons assessed as cell viability at 50 uM after 24 hrs by MTT assay (reference value: 70 +/- 2.6%); assay type: functional; settings: read-out: Activity

## Cc1cc2c([nH]c3ccc(C(C)(C)C)cc32)c2c1OC(C)(C)C=C2
[1]
  survival at 40 mg/kg: 62.5%
[2]
  AUCt: 80618 ng·h/g
[3]
  Kp: 4.3
[4]
  viability at 10 µM: 96.8%
[5]
  viability at 10 µM: 96.1%
[6]
  concentration at 0.5 h: 157 ng/mL
[7]
  concentration at 6 h: 4720 ng/g
[8]
  Activity: inactive
[9]
  concentration at 2 h: 1160 ng/g
[10]
  concentration at 2 h: 871 ng/mL
[11]
  concentration at 12 h: 5330 ng/g
[12]
  Activity: 94.7%
[13]
  concentration at 6 h: 1510 ng/mL
[14]
  concentration at 4 h: 1110 ng/mL
[15]
  concentration at 24 h: 472 ng/g
[16]
  AUC(0-t): 18800 ng·h/mL
[17]
  Cmax: 5890 ng/g
[18]
  Activity: Active
[19]
  Tmax: 8 h
[20]
  Activity: Active
[21]
  Activity: Active
[22]
  Drug uptake: Bld
[23]
  concentration at 24 h: 19.6 ng/mL
[24]
  Activity: Active
[25]
  survival at 20 mg/kg: 81.3%
[26]
  Drug uptake: Bld
[27]
  concentration at 0.25 h: 264 ng/mL
[28]
  concentration at 4 h: 3080 ng/g
[29]
  concentration at 12 h: 1040 ng/mL
[30]
  concentration at 8 h: 1140 ng/mL
[31]
  Cp: Bld
[32]
  viability at 1 µM: 97.6%
[33]
  concentration at 1 h: 324 ng/mL
[34]
  Cmax: 1510 ng/mL
[35]
  viability at 10 µM: 119%
[36]
  concentration at 8 h: 5890 ng/g
[37]
  concentration at 1 h: 129 ng/g
[38]
  concentration at 0.5 h: 38.5 ng/g
[39]
  Tmax: 6 h

## COc1ccc2[nH]c3c4c(c(C=O)cc3c2c1)OC(C)(C)C=C4 [CLAULANSINE F]
[4]
  viability at 10 µM: 87.7%
[5]
  viability at 10 µM: 93.1%

## COc1ccc2c(c1)c1cc(C=O)c3c(c1n2C)C=CC(C)(C)O3
[4]
  viability at 10 µM: 93.8%
[5]
  viability at 10 µM: 94.4%

## CCCCC1OC(=O)c2ccccc21 (stereo not drawn) [RAC-3-N-BUTYLPHTHALIDE]
[8]; 168 h
  survival at 80 mg/kg: 68.8%
[40]
  Activity: Active
[41]
  Activity: 87.6%
[42]
  Activity: Active

## CC1=NN(c2ccccc2)C(=O)C1 [EDARAVONE]
[43]
  viability at 50 µM: 86.7%
[24]
  Activity: Active
[35]
  viability at 10 µM: 85.2%
